Calls of active or inactive are those of the source. No cut-off for these calls is given here.

By EC50 is commonly meant the concentration that produces a half-maximal response. By EC90 is commonly meant the point of the concentration-response curve where the effect stands at 90%. What is called CC50 is the concentration giving 50% cytotoxicity. One may read the IC50 as the concentration at which inhibition is half-maximal.

Data set [1] relates to Hepatitis C virus. The data set is described as follows: Antiviral activity against Hepatitis C virus JFH1 assessed as viral RNA level by quantitative real-time PCR. Type of data set: functional, organism-based, Hepacivirus hominis. The following applies: JFH-1. (In general: In qPCR the cycle at which signal appears reflects the starting amount.)
For another data set, the system named is West Nile virus. The data set is described as follows: Antiviral activity against West Nile virus New York by neutral red assay. Type of data set: functional, organism-based.
The subject of the next data set is Influenza A virus. Kind of data set: Antiviral activity against Influenza A virus (A/Brisbane/10/2007(H3N2)) infected in HFF by neutral red assay. Type of data set: functional, organism-based.
Data set [2] is described as follows: Cytotoxicity against human HepG2 cells assessed as effect on cellular GAPDH RNA level after 8 days by quantitative real-time PCR. Type of data set: cell-based.
The nature of data set [3]: Cytotoxicity against human BxPC3 cells assessed as effect on cellular GAPDH RNA level after 8 days by quantitative real-time PCR. It counts as cell-based, BXPC-3.
The nature of data set [4]: Cytotoxicity against human CEM cells assessed as effect on cellular GAPDH RNA level after 8 days by quantitative real-time PCR. Type of data set: cell-based. The following applies: CEM (CCRF-CEM) cells.
Data set [5] is described as follows: Cytotoxicity against human CEM cells. It counts as cell-based. The conditions noted are these: CEM (CCRF-CEM) cells. The method, boiled down:
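Cells treated 8 days with compound serially diluted from 100 μM in DMSO-containing medium, gemcitabine (1 μM) or DMSO control. Viability by MTS-type tetrazolium assay, absorbance at 490 nm with medium-only blanks. Value derived by comparison with DMSO control wells.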

In data set [6] the test system is Hepatitis C virus. Kind of data set: Antiviral activity against Hepatitis C virus harboring NS5B polymerase S96T/N142T mutant gene infected in human lunet cells by luciferase-based replicon assay. It counts as functional, Hepacivirus hominis. In short, it runs like this: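 ET-lunet cells with the ET genotype 1b replicon, wild-type or S96T/N142T (ET replicon with these mutations electroporated into Lunet cells, selected in 0.2 mg/ml G418). 3,000 cells/well, 4 days with serially diluted compound. Firefly luciferase luminescence read-out; EC90 from dose–response.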
(In general: In antiviral work, replicon cells carry a viral genome segment that copies itself.)

Data set [7] relates to Hepatitis C virus. Kind of data set: Antiviral activity against Hepatitis C virus assessed as log reduction in viral RNA at 1 uM after 3 weeks. Type of data set: functional, Hepacivirus hominis. In short, it runs like this:
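ET-lunet replicon cells seeded at 1 × 10^5/well without G418, treated at 0.1, 1 or 2 μM (final DMSO 0.5%). Passaged 1:3–1:4 every 3–4 days for 3 weeks with fresh compound. Then compound withdrawn and cells grown 3 more weeks in 0.25 mg/ml G418. HCV RNA by RT-PCR (ΔΔCt vs rRNA and DMSO controls, log change). Colonies fixed in formaldehyde and stained with crystal violet at 6 weeks.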

Data set [8] can be described thus: Inhibition of Hepatitis C virus genotype 3a recombinant NS5B polymerase after 3 hrs by phosphor imaging. The arrangement: species or system Hepatitis C virus subtype 3a. In short, it runs like this:
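C-terminal Δ21-truncated NS5B: 1b Con1 and 2a JFH-1 expressed in E. coli; 3a and 4a cloned from patient serum. Mix: 1 μM each NTP, [α-32P]UTP, 20 ng/μl genotype 1b(−) IRES RNA template, 40 ng/μl enzyme, 1 mM MgCl2, 0.75 mM MnCl2, 2 mM DTT, 50 mM HEPES pH 7.5. Run at 27°C: 30 min (1b, 2a) or 3 h (3a, 4a). EDTA quench, products on membrane read by phosphorimager. Duplicates; IC50 calculated.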

Data set [9] addresses T1, DNA polymerase subunit gamma-1 (Homo sapiens, UniProt P54098).
T1 sequence (P54098 whole entry): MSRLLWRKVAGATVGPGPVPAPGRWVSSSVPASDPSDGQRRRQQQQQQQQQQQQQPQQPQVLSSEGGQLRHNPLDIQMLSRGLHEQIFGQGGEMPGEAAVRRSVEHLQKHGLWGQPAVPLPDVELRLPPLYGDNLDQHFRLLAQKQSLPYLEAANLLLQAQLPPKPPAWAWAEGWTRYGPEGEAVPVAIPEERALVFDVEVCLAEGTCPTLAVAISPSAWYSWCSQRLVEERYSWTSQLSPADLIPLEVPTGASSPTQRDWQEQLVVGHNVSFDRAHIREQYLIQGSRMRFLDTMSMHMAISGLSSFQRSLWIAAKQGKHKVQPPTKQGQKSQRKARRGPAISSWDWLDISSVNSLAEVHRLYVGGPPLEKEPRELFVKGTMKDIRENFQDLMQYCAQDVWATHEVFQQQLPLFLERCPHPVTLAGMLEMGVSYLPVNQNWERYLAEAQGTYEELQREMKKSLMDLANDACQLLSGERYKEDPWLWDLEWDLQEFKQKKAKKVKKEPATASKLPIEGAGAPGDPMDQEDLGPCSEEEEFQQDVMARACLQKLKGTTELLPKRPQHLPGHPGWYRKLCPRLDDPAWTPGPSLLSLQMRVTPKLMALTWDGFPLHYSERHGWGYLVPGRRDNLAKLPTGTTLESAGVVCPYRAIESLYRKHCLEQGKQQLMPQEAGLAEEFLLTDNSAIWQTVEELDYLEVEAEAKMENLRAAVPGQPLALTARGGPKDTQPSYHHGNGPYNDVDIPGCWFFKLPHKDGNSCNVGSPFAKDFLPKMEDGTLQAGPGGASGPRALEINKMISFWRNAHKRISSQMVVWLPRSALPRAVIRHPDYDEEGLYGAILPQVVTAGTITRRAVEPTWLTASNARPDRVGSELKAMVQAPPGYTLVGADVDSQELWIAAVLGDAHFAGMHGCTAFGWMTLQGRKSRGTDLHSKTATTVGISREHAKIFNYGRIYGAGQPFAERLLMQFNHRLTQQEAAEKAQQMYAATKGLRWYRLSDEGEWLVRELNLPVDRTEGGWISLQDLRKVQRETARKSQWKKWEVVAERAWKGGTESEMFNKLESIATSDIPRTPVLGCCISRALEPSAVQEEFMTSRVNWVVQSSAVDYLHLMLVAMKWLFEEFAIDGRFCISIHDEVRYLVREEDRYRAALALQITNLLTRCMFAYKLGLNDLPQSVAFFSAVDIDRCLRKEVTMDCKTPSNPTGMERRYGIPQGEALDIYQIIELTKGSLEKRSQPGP
Kind of data set: Inhibition of human DNA polymerase gamma assessed as incorporation of [alpha-32P]dCTP up to 1mM preincubated for 30 mins by whatman DE81 paper binding assay. The method, boiled down:
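Human DNA polymerase α (20 μg/ml) or γ (50 μg/ml) in 50 mM Tris pH 7.5, 50 mM NaCl, activated calf thymus DNA, 20 μM each dNTP, [α-32P]dCTP, 5 mM MgCl2. Nucleotide inhibitor up to 1 mM. 37°C, quenched with EDTA at 30 min. Product measured by DE81 paper binding; IC50 by nonlinear fit.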

For data set [10], the target named is T2, DNA-directed RNA polymerase II subunit RPB1 (Homo sapiens, UniProt P24928). The data set is described as follows: Inhibition of human RNA polymerase 2 assessed as synthesis of RNA products at 1 uM. The method, boiled down:
(§1)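 In vitro transcription by HeLa nuclear extract from CMV immediate-early promoter DNA. Mix: 400 μM ATP, CTP and UTP, 16 μM GTP, [α-32P]GTP, 3 mM MgCl2, in 20 mM HEPES pH 7.9 buffer with KCl, EDTA, DTT and glycerol. Inhibitor up to 1 mM. 30°C for 60 min. RNA purified, run on 6% sequencing gel and quantified by phosphorimager.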

Data set [11] deals with T2, DNA-directed RNA polymerase II subunit RPB1. Kind of data set: Inhibition of human RNA polymerase 2. In short, it runs like this: as §1

On to `CC(C)OC(=O)[C@H](C)NP(=O)(OC[C@H]1O[C@@H](n2ccc(=O)[nH]c2=O)[C@](C)(F)[C@@H]1O)Oc1ccccc1` (some centres undefined), for which the EC50 was 0.18 µM in the data set with Hepatitis C virus [1], over 100 µM in the data set with West Nile virus and over 100 µM with Influenza A virus. Moreover, the 90% effect concentration (EC90) in the data set with Hepatitis C virus [1] was 0.52 µM; in the data set on Hepatitis C virus [6] it was 0.39 µM. For the same molecule, the CC50 at 192 h in data set [2], in [3] and in [4] was over 100 µM in each case. Further, the CC90 in [5] amounted to 28.5 µM. For the same molecule, the FC in the data set on Hepatitis C virus [7] was determined as 4.
Regarding `C[C@@]1(F)[C@H](O)[C@@H](COP(=O)(O)OP(=O)(O)OP(=O)(O)O)O[C@H]1n1ccc(=O)[nH]c1=O` [GS-461203], the values for the IC50 in data set [8], in [9] and in data set [11] were 0.7 µM, over 1000 µM and over 500 µM, respectively. The inhibition result in [10] is “Active”.

These data come from ChEMBL document CHEMBL1629705, “PSI-7851, a pronucleotide of beta-D-2'-deoxy-2'-fluoro-2'-C-methyluridine monophosphate, is a potent and pan-genotype inhibitor of hepatitis C virus replication” (Antimicrob Agents Chemother, 2010).
